One block for each compound: values may come before it.
What was measured:
[1] = Oral bioavailability in rat; format: ADME, organism-based; conditions: in vivo
[2] = tested on: Plasma; experiment: Anticoagulant activity in human plasma assessed as concentration required to double the thrombin generation time; format: functional
[3] = Volume of distribution in rat; format: ADME, organism-based; conditions: in vivo
[4] = target: Coagulation factor X (Homo sapiens, UniProt P00742); experiment: Inhibition of Factor 10a
[5] = target: Prothrombin (Homo sapiens, UniProt P00734); experiment: Inhibition of thrombin
[6] = Inhibition of trypsin
[7] = target: Tissue-type plasminogen activator (Homo sapiens, UniProt P00750); experiment: Inhibition of tissue plasminogen activator
[8] = target: Plasminogen (Homo sapiens, UniProt P00747); experiment: Inhibition of plasmin
[9] = Inhibition of kallikrein
[10] = target: Vitamin K-dependent protein C (Homo sapiens) (UniProt P04070); experiment: Inhibition of activated protein C
[11] = Protein binding in human plasma; format: ADME, cell-free; conditions: read-out: PB (converted)
Method in brief: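 Plasma protein binding measured by ultrafiltration. Working solution added 1/100 to EDTA human plasma to a final 10 µM, incubated 37 °C for 30 min. Triplicate aliquots were centrifuged through filter devices for 25 min at 32 °C. Filtrate was mixed with acetonitrile containing internal standard and quantified by LC/MS/MS against standards prepared in ultrafiltered plasma.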

[12] = Oral bioavailability in Sprague-Dawley rat at 6 mg/kg; format: ADME, organism-based; conditions: in vivo
Method in brief: (§1)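 Sprague–Dawley rats dosed 0.4 mg/kg IV and 6 mg/kg PO. Derived PK parameters: F (%), t1/2 (h), CL (mL/min/kg), Vd (L/kg).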

[13] = Half life in Sprague-Dawley rat at 0.4 mg/kg, iv and 6 mg/kg, po; format: ADME, organism-based; conditions: in vivo; method in brief: as §1
[14] = Clearance in Sprague-Dawley rat at 0.4 mg/kg, iv and 6 mg/kg, po; format: ADME, organism-based; conditions: in vivo; method in brief: as §1
[15] = Volume of distribution in Sprague-Dawley rat at 0.4 mg/kg, iv and 6 mg/kg, po; format: ADME, organism-based; conditions: in vivo; method in brief: as §1
[16] = Oral bioavailability in Beagle dog at 0.5 mg/kg; format: ADME, organism-based, Canis lupus familiaris; conditions: in vivo
Method in brief: (§2)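 Beagle dogs dosed 0.1 mg/kg IV and 0.5 mg/kg PO. Derived PK parameters: F (%), t1/2 (h), CL (mL/min/kg), Vd (L/kg).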

[17] = Clearance in Beagle dog at 0.1 mg/kg, iv and 0.5 mg/kg, po; format: ADME, organism-based, Canis lupus familiaris; conditions: in vivo; method in brief: as §2
[18] = Volume of distribution in Beagle dog at 0.1 mg/kg, iv and 0.5 mg/kg, po; format: ADME, organism-based, Canis lupus familiaris; conditions: in vivo; method in brief: as §2
[19] = Half life in Beagle dog at 0.1 mg/kg, iv and 0.5 mg/kg, po; conditions: in vivo

Sequence of Coagulation factor X (P00742 41-179 limits assumed): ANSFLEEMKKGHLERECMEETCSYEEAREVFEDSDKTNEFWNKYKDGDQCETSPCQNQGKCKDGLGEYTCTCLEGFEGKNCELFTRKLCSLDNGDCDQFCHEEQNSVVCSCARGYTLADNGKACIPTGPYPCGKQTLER
Sequence of Coagulation factor X (P00742 235-488 limits assumed): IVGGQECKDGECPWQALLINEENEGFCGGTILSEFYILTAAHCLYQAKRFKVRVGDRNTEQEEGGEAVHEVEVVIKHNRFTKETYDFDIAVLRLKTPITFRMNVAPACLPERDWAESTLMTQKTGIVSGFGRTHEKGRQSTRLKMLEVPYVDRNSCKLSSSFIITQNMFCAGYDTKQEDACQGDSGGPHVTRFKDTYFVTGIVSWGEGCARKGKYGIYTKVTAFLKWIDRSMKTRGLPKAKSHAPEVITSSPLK
Sequence of Tissue-type plasminogen activator (P00750 whole entry): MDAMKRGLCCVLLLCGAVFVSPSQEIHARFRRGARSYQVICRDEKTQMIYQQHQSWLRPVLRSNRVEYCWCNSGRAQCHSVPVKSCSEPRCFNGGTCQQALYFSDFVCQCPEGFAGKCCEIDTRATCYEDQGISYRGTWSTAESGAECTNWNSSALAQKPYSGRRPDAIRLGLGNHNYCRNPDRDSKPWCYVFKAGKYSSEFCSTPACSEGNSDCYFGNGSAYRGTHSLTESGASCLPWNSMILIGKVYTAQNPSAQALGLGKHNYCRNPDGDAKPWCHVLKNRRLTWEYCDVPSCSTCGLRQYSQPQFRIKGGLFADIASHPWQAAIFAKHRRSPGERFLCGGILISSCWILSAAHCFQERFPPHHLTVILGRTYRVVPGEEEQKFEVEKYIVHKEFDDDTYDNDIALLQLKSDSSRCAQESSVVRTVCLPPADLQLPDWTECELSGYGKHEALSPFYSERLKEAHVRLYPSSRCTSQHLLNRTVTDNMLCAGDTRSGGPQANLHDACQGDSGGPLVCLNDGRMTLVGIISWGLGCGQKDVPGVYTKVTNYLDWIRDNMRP
Sequence of Plasminogen (P00747 97-580 limits assumed): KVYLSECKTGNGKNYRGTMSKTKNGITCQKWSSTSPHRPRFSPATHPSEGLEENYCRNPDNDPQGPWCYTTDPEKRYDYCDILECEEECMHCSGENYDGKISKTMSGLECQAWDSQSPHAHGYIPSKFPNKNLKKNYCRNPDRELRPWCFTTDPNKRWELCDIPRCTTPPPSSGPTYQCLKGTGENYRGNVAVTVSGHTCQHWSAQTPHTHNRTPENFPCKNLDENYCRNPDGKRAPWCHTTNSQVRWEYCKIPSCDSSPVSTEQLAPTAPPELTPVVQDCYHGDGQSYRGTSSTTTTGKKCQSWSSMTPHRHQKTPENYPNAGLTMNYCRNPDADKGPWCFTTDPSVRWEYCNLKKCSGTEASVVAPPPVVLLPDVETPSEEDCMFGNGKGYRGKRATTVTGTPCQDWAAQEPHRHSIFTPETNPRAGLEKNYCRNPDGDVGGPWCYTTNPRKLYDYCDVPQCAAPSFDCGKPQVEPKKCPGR
Sequence of Plasminogen (P00747 581-810 limits assumed): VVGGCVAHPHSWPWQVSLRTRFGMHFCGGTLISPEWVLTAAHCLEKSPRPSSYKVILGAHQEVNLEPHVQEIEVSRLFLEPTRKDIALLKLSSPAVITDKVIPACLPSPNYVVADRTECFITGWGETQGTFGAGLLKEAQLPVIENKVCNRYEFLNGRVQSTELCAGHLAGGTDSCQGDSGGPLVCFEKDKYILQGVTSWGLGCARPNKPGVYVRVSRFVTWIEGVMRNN

bioavailability [1]: < 1%
Structure (SMILES): N=C1NCCN1Cc1ccc(C(=O)Nc2ccc(Cl)cc2C(=O)Nc2ccc(Cl)cn2)cc1
Activity [2]: 0.58 µM

bioavailability [1]: 35%
Structure (SMILES): NS(=O)(=O)c1ccccc1-c1ccc(C(=O)Nc2ccccc2C(=O)Nc2ccc(Cl)cn2)cc1
Activity [2]: >5 µM

Vd [3]: 13.6 L/kg
Structure (SMILES): N=C1OCCN1Cc1ccc(C(=O)Nc2ccc(Cl)cc2C(=O)Nc2ccc(Cl)cn2)cc1
Activity [2]: 0.56 µM

IC50 [4]: 4 nM | bioavailability [1]: < 5% | IC50 [5]: > 10000 nM | IC50 [6]: > 10000 nM | IC50 [7]: > 10000 nM | IC50 [8]: > 10000 nM | IC50 [9]: 4900 nM | IC50 [10]: > 10000 nM
Structure (SMILES): N=C(N)c1ccc(C(=O)Nc2ccccc2C(=O)Nc2ccc(Cl)cn2)cc1

IC50 [4]: 290 nM
Structure (SMILES): CONC(=N)c1ccc(C(=O)Nc2ccccc2C(=O)Nc2ccc(Cl)cn2)cc1

IC50 [4]: 25 nM
Structure (SMILES): N=C(NN)c1ccc(C(=O)Nc2ccccc2C(=O)Nc2ccc(Cl)cn2)cc1

IC50 [4]: 30 nM
Structure (SMILES): CN(C)NC(=N)c1ccc(C(=O)Nc2ccccc2C(=O)Nc2ccc(Cl)cn2)cc1

IC50 [4]: 256 nM
Structure (SMILES): N=C(c1ccc(C(=O)Nc2ccccc2C(=O)Nc2ccc(Cl)cn2)cc1)N1CCS(=O)(=O)CC1

IC50 [4]: 7 nM
Structure (SMILES): N=C(c1ccc(C(=O)Nc2ccccc2C(=O)Nc2ccc(Cl)cn2)cc1)N1CCOCC1

IC50 [4]: 12 nM
Structure (SMILES): N=C(c1ccc(C(=O)Nc2ccccc2C(=O)Nc2ccc(Cl)cn2)cc1)N1CCSCC1

IC50 [4]: 714 nM
Structure (SMILES): CN1CCN(C(=N)c2ccc(C(=O)Nc3ccccc3C(=O)Nc3ccc(Cl)cn3)cc2)CC1

IC50 [4]: 20 nM | fraction unbound [11]: 0.18 | bioavailability [12]: 22% | half-life [13]: > 6 h | clearance [14]: 7.1 mL/min/kg | Vd [15]: 3.7 L/kg | bioavailability [16]: 50% | clearance [17]: 49.6 mL/min/kg | Vd [18]: 9.2 L/kg | half-life [19]: 2.2 h
Structure (SMILES): CN1CCN=C1c1ccc(C(=O)Nc2ccccc2C(=O)Nc2ccc(Cl)cn2)cc1
Activity [2]: 1.1 µM

IC50 [4]: 64 nM
Structure (SMILES): CCN1CCN=C1c1ccc(C(=O)Nc2ccccc2C(=O)Nc2ccc(Cl)cn2)cc1

IC50 [4]: 226 nM
Structure (SMILES): O=C(Nc1ccccc1C(=O)Nc1ccc(Cl)cn1)c1ccc(C2=NCCCN2)cc1

fraction unbound [11]: 0.27 | half-life [13]: 4.3 h | clearance [14]: 16.8 mL/min/kg | Vd [15]: 6.3 L/kg | bioavailability [16]: 69% | clearance [17]: 45.7 mL/min/kg | Vd [18]: 13.7 L/kg | half-life [19]: 3.5 h
Structure (SMILES): CN(C)C(=N)c1ccc(C(=O)Nc2ccccc2C(=O)Nc2ccc(Cl)cn2)cc1
Activity [2]: 0.54 µM

IC50 [4]: 78 nM
Structure (SMILES): CN1CCCN=C1c1ccc(C(=O)Nc2ccccc2C(=O)Nc2ccc(Cl)cn2)cc1

IC50 [4]: 6 nM
Structure (SMILES): CCN(C)C(=N)c1ccc(C(=O)Nc2ccccc2C(=O)Nc2ccc(Cl)cn2)cc1

IC50 [4]: 8 nM
Structure (SMILES): N=C(c1ccc(C(=O)Nc2ccccc2C(=O)Nc2ccc(Cl)cn2)cc1)N1CCCC1

IC50 [4]: 10 nM
Structure (SMILES): CCN(CC)C(=N)c1ccc(C(=O)Nc2ccccc2C(=O)Nc2ccc(Cl)cn2)cc1

IC50 [4]: 93 nM
Structure (SMILES): CCNC(=N)c1ccc(C(=O)Nc2ccccc2C(=O)Nc2ccc(Cl)cn2)cc1

IC50 [4]: 8 nM
Structure (SMILES): N=C(c1ccc(C(=O)Nc2ccccc2C(=O)Nc2ccc(Cl)cn2)cc1)N1CCC1

IC50 [4]: 38 nM
Structure (SMILES): N=C(c1ccc(C(=O)Nc2ccccc2C(=O)Nc2ccc(Cl)cn2)cc1)N1CCNCC1

IC50 [4]: 3 nM | fraction unbound [11]: 0.11 | bioavailability [12]: 18% | half-life [13]: 6 h | clearance [14]: 32.2 mL/min/kg | Vd [15]: 16.7 L/kg
Structure (SMILES): N=C(c1ccc(C(=O)Nc2ccccc2C(=O)Nc2ccc(Cl)cn2)cc1)N1CCCCC1
Activity [2]: 0.36 µM

IC50 [4]: 35 nM
Structure (SMILES): N=C(NO)c1ccc(C(=O)Nc2ccccc2C(=O)Nc2ccc(Cl)cn2)cc1

IC50 [4]: 316 nM
Structure (SMILES): O=C(Nc1ccccc1C(=O)Nc1ccc(Cl)cn1)c1ccc(C2=NCCN2)cc1

IC50 [4]: 9 nM
Structure (SMILES): CCCN(C)C(=N)c1ccc(C(=O)Nc2ccccc2C(=O)Nc2ccc(Cl)cn2)cc1

IC50 [4]: 23 nM
Structure (SMILES): CNC(=N)c1ccc(C(=O)Nc2ccccc2C(=O)Nc2ccc(Cl)cn2)cc1

— ChEMBL document CHEMBL1153991, “Anthranilamide-based N,N-dialkylbenzamidines as potent and orally bioavailable factor Xa inhibitors: P4 SAR” (Bioorg Med Chem Lett, 2009)
